In ChEMBL document CHEMBL1287688 (Bioorg Med Chem, 2010):

How the values were obtained:
[1] = biological target: T1, Glutamate NMDA receptor; GRIN1/GRIN2B (Homo sapiens, UniProt Q05586+Q13224); test: Displacement of [3H]ifenprodil from human recombinant NR1-1a/NR2B receptor expressed in mouse L(tk-) cells after 120 mins by scintillation counting; format: cell-based
[2] = biological target: Sigma non-opioid intracellular receptor 1 (Cavia porcellus, UniProt Q60492); test: Displacement of [3H](+)-pentazocine from sigma1 receptor guinea pig brain after 180 mins scintillation counting
Sequence of Sigma non-opioid intracellular receptor 1 (Q60492 whole entry): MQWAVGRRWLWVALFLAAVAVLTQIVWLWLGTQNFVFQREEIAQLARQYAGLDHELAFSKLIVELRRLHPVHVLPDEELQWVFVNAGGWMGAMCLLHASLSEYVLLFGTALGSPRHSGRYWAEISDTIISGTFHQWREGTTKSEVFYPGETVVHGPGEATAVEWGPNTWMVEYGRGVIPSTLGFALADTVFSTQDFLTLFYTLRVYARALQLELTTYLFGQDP

[3] = Displacement of [3H]di-o-tolylguanidine from sigma2 receptor rat liver membranes after 180 mins scintillation counting; format: cell membranes, Membrane
[4] = Selectivity ratio of Ki for guinea pig sigma1 receptor to Ki for human recombinant NR1a/NR2B receptor
[5] = biological target: T1, Glutamate NMDA receptor; GRIN1/GRIN2B; test: Antagonist activity at human recombinant NR1-1a/NR2B receptor expressed in mouse L(tk-) cells assessed as inhibition of (S)-glutamate/glycine-stimulated excitotoxicity treated 30 mins before (S)-glutamate/glycine challenge measured after 4 hrs by LDH release assay; format: functional, cell-based
Outline: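 L13-E6 mouse L(tk-) cells stably expressing NR1-1a/NR2B; compounds (1 nM-10 µM, in DMSO) preincubated 30 min, then (S)-glutamate plus glycine (10 µM each) added, 4 h further incubation. LDH in supernatant measured; 0% = no agonist with 100 µM ketamine, 100% = glutamate/glycine without ketamine. At least three experiments, six replicates per concentration; IC50 calculated from curves.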

[6] = biological target: T2, Amine oxidase [flavin-containing] A (Homo sapiens, UniProt P21397); test: Displacement of radiolabeled kynuramine from MAO-A at 1 to 3 uM
T2 sequence (P21397 whole entry): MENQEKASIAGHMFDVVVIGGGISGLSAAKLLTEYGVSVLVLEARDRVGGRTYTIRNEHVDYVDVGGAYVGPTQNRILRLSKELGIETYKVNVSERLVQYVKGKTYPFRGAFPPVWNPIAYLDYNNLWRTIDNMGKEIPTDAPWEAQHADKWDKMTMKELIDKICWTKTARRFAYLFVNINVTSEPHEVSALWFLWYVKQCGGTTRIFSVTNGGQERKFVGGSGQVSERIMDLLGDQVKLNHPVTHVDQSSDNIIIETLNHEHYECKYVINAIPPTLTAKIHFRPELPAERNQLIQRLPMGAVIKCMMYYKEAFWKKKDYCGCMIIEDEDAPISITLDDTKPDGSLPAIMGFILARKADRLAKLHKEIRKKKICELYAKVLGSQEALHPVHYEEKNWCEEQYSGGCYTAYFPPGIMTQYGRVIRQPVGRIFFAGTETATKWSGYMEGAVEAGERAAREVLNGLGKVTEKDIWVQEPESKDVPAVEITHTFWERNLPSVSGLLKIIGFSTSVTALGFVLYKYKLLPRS
Outline: (§1)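 Broad radioligand competition screen against more than 100 receptors, transporters and enzymes, with test concentrations of 1-3 µM. Targets and radioligands are listed only in supplementary data. hERG IC50 was estimated.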

[7] = biological target: T3, Amine oxidase [flavin-containing] B (Homo sapiens, UniProt P27338); test: Displacement of radiolabeled kynuramine from MAO-B at 1 to 3 uM; outline: as §1
T3 sequence (P27338 whole entry): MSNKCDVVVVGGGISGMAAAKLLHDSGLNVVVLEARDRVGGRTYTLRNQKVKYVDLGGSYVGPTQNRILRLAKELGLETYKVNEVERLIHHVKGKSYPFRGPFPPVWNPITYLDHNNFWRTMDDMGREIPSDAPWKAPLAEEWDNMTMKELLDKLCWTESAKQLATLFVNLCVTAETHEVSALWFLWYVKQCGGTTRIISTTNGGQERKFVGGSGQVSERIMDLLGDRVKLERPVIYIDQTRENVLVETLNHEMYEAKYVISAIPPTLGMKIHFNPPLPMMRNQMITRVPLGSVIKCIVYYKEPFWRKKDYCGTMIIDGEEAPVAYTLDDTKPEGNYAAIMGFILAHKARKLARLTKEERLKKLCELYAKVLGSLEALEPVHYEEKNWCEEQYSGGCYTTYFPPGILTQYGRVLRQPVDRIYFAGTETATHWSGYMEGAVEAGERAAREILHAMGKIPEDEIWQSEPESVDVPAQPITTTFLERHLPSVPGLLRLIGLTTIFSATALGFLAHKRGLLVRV

[8] = biological target: T4, UDP-glucuronosyltransferase 1A1 (Homo sapiens, UniProt P22309); test: Displacement of radiolabeled scopoletin from UGT1A1 at 1 to 3 uM; outline: as §1
T4 sequence (P22309 whole entry): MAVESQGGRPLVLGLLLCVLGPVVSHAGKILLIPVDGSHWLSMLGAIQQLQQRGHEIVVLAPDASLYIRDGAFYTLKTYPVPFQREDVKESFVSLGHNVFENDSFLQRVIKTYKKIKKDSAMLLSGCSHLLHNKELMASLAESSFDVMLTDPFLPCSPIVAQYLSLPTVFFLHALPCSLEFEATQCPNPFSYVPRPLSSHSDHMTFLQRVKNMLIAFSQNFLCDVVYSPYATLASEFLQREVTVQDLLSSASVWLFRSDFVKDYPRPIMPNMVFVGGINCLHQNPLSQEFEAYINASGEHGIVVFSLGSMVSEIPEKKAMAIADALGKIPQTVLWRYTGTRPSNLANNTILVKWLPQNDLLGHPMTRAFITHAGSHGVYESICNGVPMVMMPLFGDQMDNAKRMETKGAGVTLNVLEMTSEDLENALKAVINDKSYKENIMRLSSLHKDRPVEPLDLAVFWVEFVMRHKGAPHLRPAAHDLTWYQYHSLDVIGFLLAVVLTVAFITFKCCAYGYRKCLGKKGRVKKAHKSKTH

[9] = Half life in mouse liver microsomes; format: ADME, Microsome
Outline: (§2)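 Test article incubated with liver microsomes prepared from mouse, rat and human; half-life determined.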

[10] = Half life in rat liver microsomes; format: ADME, Microsome; outline: as §2
[11] = Half life in human liver microsomes; format: ADME, Microsome; outline: as §2
Mus musculus [12] = test: Toxicity in mouse assessed as unusual reactions at 1 to 100 mg/kg, ip after 24 hrs; format: organism-based; design: dose 1-100 mg/kg, route intraperitoneal; settings: in vivo
Outline: (§3)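 Mice (Irwin test) received increasing intraperitoneal doses of 1-100 mg/kg body weight. Behaviour was then observed for 24 h.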

Mus musculus [13] = test: Toxicity in mouse assessed as diarrhea at 100 mg/kg, ip after 30 mins; format: organism-based; design: dose 100 mg/kg, route intraperitoneal; settings: in vivo, 0.5 h; outline: as §3

T1 sequence (Q13224 whole entry, other chains not shown): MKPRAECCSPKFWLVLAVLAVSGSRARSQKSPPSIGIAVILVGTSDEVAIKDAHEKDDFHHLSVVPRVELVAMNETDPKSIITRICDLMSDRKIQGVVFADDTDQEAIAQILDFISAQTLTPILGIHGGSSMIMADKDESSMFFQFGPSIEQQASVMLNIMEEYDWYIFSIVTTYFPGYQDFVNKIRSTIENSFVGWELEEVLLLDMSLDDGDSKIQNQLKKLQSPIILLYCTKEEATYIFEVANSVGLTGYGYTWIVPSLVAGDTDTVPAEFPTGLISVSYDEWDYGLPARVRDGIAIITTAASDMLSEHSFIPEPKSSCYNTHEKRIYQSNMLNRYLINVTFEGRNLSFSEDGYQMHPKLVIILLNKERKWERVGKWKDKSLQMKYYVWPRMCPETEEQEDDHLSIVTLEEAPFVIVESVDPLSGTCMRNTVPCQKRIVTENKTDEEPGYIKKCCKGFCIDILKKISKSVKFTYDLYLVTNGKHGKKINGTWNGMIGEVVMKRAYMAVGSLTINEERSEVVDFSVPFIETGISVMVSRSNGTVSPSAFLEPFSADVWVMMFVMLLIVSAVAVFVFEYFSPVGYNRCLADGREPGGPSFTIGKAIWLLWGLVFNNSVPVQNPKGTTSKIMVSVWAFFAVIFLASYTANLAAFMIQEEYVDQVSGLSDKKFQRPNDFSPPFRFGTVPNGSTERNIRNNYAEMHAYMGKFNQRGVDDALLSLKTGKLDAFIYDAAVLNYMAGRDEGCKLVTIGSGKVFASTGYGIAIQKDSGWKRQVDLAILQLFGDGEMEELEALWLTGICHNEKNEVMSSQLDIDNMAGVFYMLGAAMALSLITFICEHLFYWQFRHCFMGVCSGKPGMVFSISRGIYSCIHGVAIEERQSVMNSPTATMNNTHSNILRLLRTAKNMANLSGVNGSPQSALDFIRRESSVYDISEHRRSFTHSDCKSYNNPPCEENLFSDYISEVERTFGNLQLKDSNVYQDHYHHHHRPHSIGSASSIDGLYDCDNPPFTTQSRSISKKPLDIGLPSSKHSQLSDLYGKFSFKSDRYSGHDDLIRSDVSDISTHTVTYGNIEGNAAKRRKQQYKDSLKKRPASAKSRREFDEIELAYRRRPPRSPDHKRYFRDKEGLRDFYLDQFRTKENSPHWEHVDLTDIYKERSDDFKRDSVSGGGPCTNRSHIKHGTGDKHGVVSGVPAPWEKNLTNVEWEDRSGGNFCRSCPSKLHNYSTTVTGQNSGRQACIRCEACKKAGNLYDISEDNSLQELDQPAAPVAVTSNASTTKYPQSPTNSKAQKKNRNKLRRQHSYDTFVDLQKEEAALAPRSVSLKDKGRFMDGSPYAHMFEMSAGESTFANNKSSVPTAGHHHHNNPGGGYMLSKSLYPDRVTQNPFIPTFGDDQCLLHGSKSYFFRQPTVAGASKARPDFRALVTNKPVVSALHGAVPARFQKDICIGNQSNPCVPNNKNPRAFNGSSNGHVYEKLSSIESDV

SMILES	Ki [1] [nM]	Ki [2] [nM]	Ki [3] [nM]	also measured
OC1CN([C@H]2CC[C@@H](c3ccccc3)CC2)CCc2cc(OCc3ccccc3)ccc21 (some centres not stated)	139	10	311	Ratio Ki [4]: 14
OC1CN([C@H]2CC[C@H](c3ccccc3)CC2)CCc2cc(OCc3ccccc3)ccc21 (some centres not stated)	388	386	> 1000	
COc1ccc2c(c1)CCN(CCCCc1ccccc1)CC2O (configuration not stated)	5.4		554	IC50 [5]: 360 nM
OC1CN(Cc2ccc(N3CCCCC3)cc2)CCc2cc(OCc3ccccc3)ccc21 (racemic)	1310	604	6430	
COc1ccc(C(=O)CCCN2CCc3cc(OCc4ccccc4)ccc3C(O)C2)cc1 (racemic)	> 1000	> 1000	4500	
Oc1ccc2c(c1)CCN(CCCCc1ccccc1)CC2O (racemic)	14		18000	Activity [6]: Not Active; Activity [7]: Not Active; Activity [8]: Not Active; IC50 [5]: 18.4 nM; half-life [9]: 28 min; half-life [10]: < 3 min; half-life [11]: 21 min; Activity (Mus musculus [12]): Non-toxic; Activity (Mus musculus [13]): Toxic
O=S(=O)(CCCN1CCc2cc(O)ccc2C(O)C1)c1ccccc1 (racemic)	> 1000	> 1000	653	
Oc1ccc2c(c1)CCN(C1CCC3(CC1)OCCO3)CC2O (racemic)	> 1000	> 1000	658	
Oc1ccc2c(c1)CCN([C@H]1CO[C@H](c3ccccc3)OC1)CC2O (mixture of isomers)	> 1000	> 1000	> 1000	
O=C(c1ccccc1)N1CCC(N2CCc3cc(O)ccc3C(O)C2)CC1 (racemic)	204	> 1000	98	
CC1(C)COC(CCCN2CCc3cc(OCc4ccccc4)ccc3C(O)C2)(c2ccc(C(C)(C)C)cc2)OC1 (racemic)	> 1000	> 1000	900	
COc1ccc(C2(CCCN3CCc4cc(OCc5ccccc5)ccc4C(O)C3)OCC(C)(C)CO2)cc1 (racemic)	661	> 1000	> 1000	
CC1(C)COC(CCCN2CCc3cc(OCc4ccccc4)ccc3C(O)C2)(c2ccc(F)cc2)OC1 (racemic)	1420	> 1000	> 1000	
OC1CN(Cc2cccc(-c3ccccc3)c2)CCc2cc(OCc3ccccc3)ccc21 (racemic)	1210	> 1000	> 1000	
OC1CN(C2CCC3(CC2)OCCO3)CCc2cc(OCc3ccccc3)ccc21 (racemic)	1120		753	
OC1CN(C2COC(c3ccccc3)OC2)CCc2cc(OCc3ccccc3)ccc21 (racemic)	1000	186	> 1000	
O=C(c1ccccc1)N1CCC(N2CCc3cc(OCc4ccccc4)ccc3C(O)C2)CC1 (racemic)	> 1000	> 1000	> 1000	
OC(CN1CCC(Cc2ccc(F)cc2)CC1)c1ccc(Cl)cc1 (configuration not stated) [ELIPRODIL]	13			
CC(C(O)c1ccc(O)cc1)N1CCC(Cc2ccccc2)CC1 (configuration not stated) [IFENPRODIL]				half-life [9]: < 5 min; half-life [10]: < 1 min; half-life [11]: 5 min

Further lines, with some results ahead:

Ki [1] [nM]	Ki [2] [nM]	Ki [3] [nM]	SMILES	also measured
644	> 1000	> 1000	CC(C)(C)c1ccc(C(=O)CCCN2CCc3cc(OCc4ccccc4)ccc3C(O)C2)cc1 (racemic)	
151	293	1050	O=C(CCCN1CCc2cc(OCc3ccccc3)ccc2C(O)C1)c1ccc(F)cc1 (racemic)	
20	170	5.9	Oc1ccc2c(c1)CCN(CCCOc1ccccc1)CC2O (racemic)	
> 1000		1580	CN(Cc1ccccc1)C(=O)CN1CCc2cc(O)ccc2C(O)C1 (racemic)	
3.3	123	8.6	Oc1ccc2c(c1)CCN([C@H]1CC[C@@H](c3ccccc3)CC1)CC2O (mixture of isomers)	IC50 [5]: 12100 nM
9	200	8.9	Oc1ccc2c(c1)CCN([C@H]1CC[C@H](c3ccccc3)CC1)CC2O (mixture of isomers)	
36	1050	33	O=C(CCCN1CCc2cc(O)ccc2C(O)C1)c1ccc(F)cc1 (racemic)	
187		1050	OC1CN(CCCCc2ccccc2)CCc2cc(OCc3ccccc3)ccc21 (racemic)	
93	193	945	OC1CN(CCCOc2ccccc2)CCc2cc(OCc3ccccc3)ccc21 (racemic)	
41		653	OC1CN(CCCSc2ccccc2)CCc2cc(OCc3ccccc3)ccc21 (racemic)	
37		3040	O=S(=O)(CCCN1CCc2cc(OCc3ccccc3)ccc2C(O)C1)c1ccccc1 (racemic)	
377	> 1000	2960	CN(Cc1ccccc1)C(=O)CN1CCc2cc(OCc3ccccc3)ccc2C(O)C1 (racemic)	
